The text below walks through data of ChEMBL document CHEMBL4251636, “Design, synthesis and biological evaluations of novel pyridone-thiazole hybrid molecules as antitumor agents” (Eur J Med Chem, 2018).

pIC50: −log10 of the molar value. Some results are limits rather than exact numbers.

The test system of assay [1] is HCT-116. As to the kind of experiment: Antiproliferative activity against human HCT116 cells after 72 hrs by MTT assay. The format is functional, cell-based. Particulars: HCT-116, 72 h. In outline:
(§1)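 Cells grown to log phase in RPMI 1640 with 10% FBS, seeded at 2×10^4 cells/mL and incubated 24 h at 37 °C, 5% CO2. Compounds added, then 72 h at 37 °C. MTT (5 mg/mL stock) for 4 h, formazan dissolved in DMSO, absorbance read at 570 nm. Triplicate wells per concentration, three independent experiments. IC50 is the concentration giving 50% growth inhibition versus untreated control, reported as mean ± S.E.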
(Formazan colour is commonly taken as a measure of viable cells.)

Assay [2] deals with MGC-803. Put plainly: Antiproliferative activity against human MGC803 cells after 72 hrs by MTT assay. The format is functional, cell-based. The following applies: MGC-803, 72 h. In outline:
as §1

For another assay, the system named is Huh-7. Put plainly: Antiproliferative activity against human HuH7 cells after 72 hrs by MTT assay. The format is functional, cell-based. The following applies: Huh-7, 72 h. Summed up: as §1
The subject of assay [3] is MGC-803. Put plainly: Potency index, ratio of 5-Fluorouracil IC50 to compound IC50 for antiproliferative activity against human MGC803 cells. The format is functional.
Assay [4] relates to HCT-116. As to the kind of experiment: Potency index, ratio of 5-Fluorouracil IC50 to compound IC50 for antiproliferative activity against human HCT116 cells. The format is functional.

For orientation: pIC50 means the IC50 on a negative log10 scale, so that one unit is a factor of ten. For the compound `CC(=O)c1sc(N/N=C2/C=C(Nc3cccc(F)c3)C(Nc3cccc(F)c3)=NC2=O)nc1C`, the pIC50 in the assay with HCT-116 [1] is 4.64; with MGC-803 [2], 4.67; in the assay on Huh-7, 4.23.

For the compound `CC(=O)c1sc(N/N=C2/C=C(Nc3ccc(Br)cc3)C(Nc3ccc(Br)cc3)=NC2=O)nc1C`, the values for the pIC50 in the assay on HCT-116 [1], in the assay on MGC-803 [2] and with Huh-7 were 4.88, 5.04 and 4.75, respectively.

Consider `CC(=O)c1sc(N/N=C2/C=C(Nc3ccc(C)cc3)C(Nc3ccc(C)cc3)=NC2=O)nc1C`, for which the pIC50 with HCT-116 [1] is 4.28; in the assay on MGC-803 [2] it was 4.12; in the assay with Huh-7 it was 4.14.

For the compound `COc1cccc(NC2=C/C(=N/Nc3nc(C)c(C(C)=O)s3)C(=O)N=C2Nc2cccc(OC)c2)c1`, the pIC50 in the assay with HCT-116 [1], in the assay with MGC-803 [2] and in the assay with Huh-7 was below 3.89 each time.

For the compound `CC(=O)c1sc(N/N=C2/C=C(Nc3cccc(Cl)c3)C(Nc3cccc(Cl)c3)=NC2=O)nc1C`, the pIC50 in the assay with HCT-116 [1] is 4.98; with MGC-803 [2] it was 5.29; with Huh-7 it was below 3.89.

Consider `CC(=O)c1sc(N/N=C2/C=C(Nc3cccc(C)c3)C(Nc3cccc(C)c3)=NC2=O)nc1C`, for which the pIC50 with HCT-116 [1], with MGC-803 [2] and in the assay on Huh-7 was below 3.89 in each case.

Turning to `COc1ccccc1NC1=C/C(=N/Nc2nc(C)c(C(C)=O)s2)C(=O)N=C1Nc1ccccc1OC`, the pIC50 in the assay on HCT-116 [1] was 4.07; in the assay on MGC-803 [2], 4.29; with Huh-7, 4.69.

Consider `COc1ccc(NC2=C/C(=N/Nc3nc(C)c(C(C)=O)s3)C(=O)N=C2Nc2ccc(OC)cc2)cc1`, for which the pIC50 is below 3.89 in the assay on HCT-116 [1], 4.08 in the assay with MGC-803 [2] and below 3.89 with Huh-7.

Turning to `CC(=O)c1sc(N/N=C2/C=C(Nc3cccc(Br)c3)C(Nc3cccc(Br)c3)=NC2=O)nc1C`, the figures for the pIC50 with HCT-116 [1], in the assay with MGC-803 [2] and in the assay with Huh-7 were 4.65, 4.67 and below 3.89, respectively.

With `CC(=O)c1sc(N/N=C2/C=C(Nc3ccc(Cl)cc3)C(Nc3ccc(Cl)cc3)=NC2=O)nc1C`, the pIC50 in the assay on HCT-116 [1] was 5.08; in the assay with MGC-803 [2] it was 5.07; in the assay on Huh-7 it was below 3.89.

With `CC(=O)c1sc(N/N=C2/C=C(Nc3ccccc3)C(Nc3ccccc3)=NC2=O)nc1C`, the pIC50 was 4.60 with HCT-116 [1], 4.87 with MGC-803 [2] and 4.72 in the assay on Huh-7.

For the compound `O=c1[nH]cc(F)c(=O)[nH]1` [FLUOROURACIL], the pIC50 is 4.95 in the assay on HCT-116 [1], 4.59 in the assay on MGC-803 [2] and 5.25 in the assay on Huh-7.

For `CC(=O)c1sc(N/N=C2/C=C(Nc3ccccc3C)C(Nc3ccccc3C)=NC2=O)nc1C`, the pIC50 in the assay with HCT-116 [1] was below 3.89; in the assay with MGC-803 [2] it was 4.35; in the assay on Huh-7, below 3.89.

Turning to `CC(=O)c1sc(N/N=C2/C=C(Nc3ccccc3Cl)C(Nc3ccccc3Cl)=NC2=O)nc1C`, the pIC50 is 5.09 with HCT-116 [1], 5.50 in the assay on MGC-803 [2] and 4.67 in the assay with Huh-7. Moreover, the “Ratio IC50” value in the assay with MGC-803 [3] is listed as 8.1; in the assay with HCT-116 [4] it was 1.4.
